Arrestin-AP2 inh: blocks beta-arrestin peptide binding to AP2 adaptin; inhibition, % at 10 µM; actives 0.31% (n = 340,000); AID 504490; FITC-arrestin peptide / GST-AP2 beads, flow cytometry; AP2 beta2 appendage carries R879A mutation;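 active means inhibition above a set limit, near 3 SD of compounds lacking own fluorescence, cut at about 54% in these data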;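 further: plate controls were DMSO wells for no effect and 5 µM unlabelled arrestin peptide for full effect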
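System: GST-tagged AP2 beta2-adaptin appendage (R879A) on 4 µm glutathione beads / Reagent: FITC-arrestin peptide, 50 nM / Detection: HyperCyt-sampled flow cytometry, FL1 channel, ex 488/em 535 nm / Timing: 12 min plus 1 h, RT / Buffer or medium: PBS plus Tween 20 (0.05%) and BSA (0.1%)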
NTR1 ag: activates human neurotensin receptor 1 | actives 0.17% (n = 330,000) | activation, % at 20 µM | NTR1-U2OS beta-arrestin-GFP spot imaging, agonist mode | P30989 | AID 493036;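 active means activation at or above 40% of the spot to cytoplasm intensity ratio, with at least 20 cells analyzed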;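 further: 0% = DMSO without peptide and 100% = 100 nM NTR1 peptide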
TAG inh: inhibitors of triacylglycerol accumulation; inhibition, % at 12.5 µM; actives 0.66% (n = 230,000); H9c2 cells, Nile Red lipid (TAG) fluorescence; cells loaded with 200 µM oleic acid; AID 651582;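 active means pattern-corrected inhibition of lipid staining of at least 50% with the nuclear-stain viability signal not falling by more than 50%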;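 further: 0% = DMSO wells and 100% = triacsin C control wells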
Lipid droplet: modulators of hepatic lipid droplet formation | AML12 mouse hepatocytes, oleate lipid droplets, BODIPY imaging | inhibition, % at 6.5 µM | actives 0.4% (n = 240,000) | AID 1656;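 active means lipid droplet intensity inhibited by at least 50%, with more than 500 cells counted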
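material = mouse AML12 hepatocyte cell line, fixed after treatment | also added = 100 µM oleic acid challenge | doses = compound at 6.5 µM only | schedule = overnight exposure | technique = Image-based BODIPY and DAPI two-channel analysis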
Beta2AR agonist: agonists of human beta-2 adrenergic receptor inducing internalization | actives 0.43% (n = 340,000) | Am2.2-beta2AR cells, FAP receptor internalization, flow cytometry | response, % (concentration not given with the values);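 active means response above a set limit, near 3 SD of response in nonfluorescent compounds, cut at about 42% in these data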
GRK2 aptamer HTS: inhibitors of human GRK2 displacing RNA aptamer; P25098; actives 0.59% (n = 330,000); bead flow cytometry, FAM-aptamer displacement from GRK2; inhibition of aptamer binding, % at 10 µM;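 active means inhibition of aptamer binding above 40%, roughly 3 SD of noise, on plates passing a quality check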;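 further: median bead fluorescence of bound FAM aptamer so fluorescent compounds give negative values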
Target sequence (P25098 whole entry, looked up): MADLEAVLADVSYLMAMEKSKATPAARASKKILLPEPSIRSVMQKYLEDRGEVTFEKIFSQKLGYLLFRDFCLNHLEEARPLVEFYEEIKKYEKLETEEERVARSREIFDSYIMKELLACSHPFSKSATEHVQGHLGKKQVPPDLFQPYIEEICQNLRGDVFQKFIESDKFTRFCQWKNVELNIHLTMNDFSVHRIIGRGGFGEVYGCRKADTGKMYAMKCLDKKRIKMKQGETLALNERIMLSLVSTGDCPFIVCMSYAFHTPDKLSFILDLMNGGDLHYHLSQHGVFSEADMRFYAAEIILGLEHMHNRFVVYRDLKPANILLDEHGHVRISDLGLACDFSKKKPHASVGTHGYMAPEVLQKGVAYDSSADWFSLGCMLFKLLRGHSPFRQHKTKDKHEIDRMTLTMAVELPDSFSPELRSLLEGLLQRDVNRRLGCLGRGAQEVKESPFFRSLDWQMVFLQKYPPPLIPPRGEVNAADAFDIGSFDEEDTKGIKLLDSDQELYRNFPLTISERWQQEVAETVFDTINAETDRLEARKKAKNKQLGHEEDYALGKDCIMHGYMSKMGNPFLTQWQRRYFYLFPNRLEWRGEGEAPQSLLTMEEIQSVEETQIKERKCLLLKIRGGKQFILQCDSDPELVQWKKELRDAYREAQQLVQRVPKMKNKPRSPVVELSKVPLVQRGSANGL
GRK2 CP1: confirmation of human GRK2 inhibitors displacing RNA aptamer; shares compounds with GRK2 aptamer HTS; bead-bound GRK2, FAM-aptamer displacement, flow cytometry; aptamer displacement, % at 10 µM; actives 4% (n = 2,000); AID 504451;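 active means aptamer displacement above 40%, near three times the noise of non-fluorescent compounds, on plates passing quality checks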;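 further: negative values mostly reflect intrinsic compound fluorescence rather than true enhancement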
Aptamer quench SP: counter-screen for GRK2 aptamer inhibitors: fluorescent aptamer quenchers; fluorescence response (% of DMSO), % at 10 µM; shares compounds with GRK2 aptamer HTS; AID 504580; Carboxyfluorescein RNA aptamer on beads, flow cytometry quenching; stronger effect = lower value; 2,000 tested, under 10 active;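 active means compounds that quench the bead-bound fluorescent RNA probe, cutting fluorescence to under half of the solvent control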;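 further: counterscreen run without GRK2 so only probe quenching by compound is measured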
GRK2 CP2: confirmation of human GRK2 inhibitors binding RNA aptamer site; inhibition of aptamer binding, % at 10 µM; shares compounds with GRK2 aptamer HTS; 360 tested, under 10 active; AID 504782; bead-bound GRK2, FAM-aptamer displacement, flow cytometry;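 active means inhibition of aptamer binding above 40%, about triple the noise seen with nonglowing compounds, on plates passing quality control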;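 further: negative values mostly come from compounds that fluoresce themselves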
FAM quench CP2: aptamer fluorescence quenching in GRK2 counter-screen; shares compounds with GRK2 aptamer HTS; carboxyfluorescein RNA aptamer beads, flow cytometry quenching; stronger effect = lower value; fluorescence response vs DMSO, % at 10 µM; 360 tested, under 10 active;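 active means response vs DMSO under 50%, meaning signal dropped by over half, treated as fluorescence quencher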;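 further: labelled aptamer on streptavidin beads without GRK2 as a quench counter-screen; 100% = bead fluorescence of DMSO wells and lower means quenching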
* = called active by the depositor. A selection: hits, their analogues and other compounds. The true share with any hit is near 2%.

What do the screens show for `Cc1ccc(Oc2nc3ccccn3c(=O)c2/C=C(\C#N)C(=O)NC2CCS(=O)(=O)C2)cc1` (configuration not stated)?
Arrestin-AP2 inh: -8; NTR1 ag: 2; TAG inh: -2; Lipid droplet: -6; Beta2AR agonist: -7; GRK2 aptamer HTS: 75*; GRK2 CP1: 1; Aptamer quench SP: 92

Results for COc1cc2oc3cc(C#Cc4ccc(N)cc4)ccc3c(=O)c2cc1OC ?
Arrestin-AP2 inh: -8; NTR1 ag: 3; TAG inh: 12; Beta2AR agonist: 7; GRK2 aptamer HTS: 70*; GRK2 CP1: 3; Aptamer quench SP: 98

How did O=C1N[C@@H](Cc2ccccc2)[C@@H](c2ccco2)O1 do in these assays?
Arrestin-AP2 inh: -3; NTR1 ag: -6; TAG inh: -1; Lipid droplet: -18; Beta2AR agonist: 3; GRK2 aptamer HTS: 1

What do the screens show for `NS(=O)(=O)c1ccc(NC(=O)CSC2=NC(=O)C(c3ccccc3)C(=O)N2)cc1` (configuration not stated)?
Arrestin-AP2 inh: -1; NTR1 ag: -1; TAG inh: -8; Beta2AR agonist: 0; GRK2 aptamer HTS: 100*; GRK2 CP1: -1; Aptamer quench SP: 101

What do the screens show for `CC(c1nc2ccccc2c(=O)[nH]1)N1CCN(C)CC1` (configuration not stated)?
Arrestin-AP2 inh: 5; NTR1 ag: 9; TAG inh: -2; Lipid droplet: -12; Beta2AR agonist: -3; GRK2 aptamer HTS: 0; GRK2 CP2: 3; FAM quench CP2: 104

How did O=C(CSc1nc2ccccc2[nH]1)N1CCN(S(=O)(=O)c2ccc(Cl)cc2)CC1 do in these assays?
Arrestin-AP2 inh: 4; NTR1 ag: 0; TAG inh: 6; Lipid droplet: 1; Beta2AR agonist: -11; GRK2 aptamer HTS: 45*; GRK2 CP1: 2; Aptamer quench SP: 96

What do the screens show for `Cc1cc(C)c(C)c(S(=O)(=O)N2CCN(C(=O)c3cc(S(=O)(=O)N4CCOCC4)ccc3F)CC2)c1C`?
Arrestin-AP2 inh: -11; NTR1 ag: -2; TAG inh: 12; Beta2AR agonist: 3; GRK2 aptamer HTS: 1; GRK2 CP1: -1; Aptamer quench SP: 102

How did CC1Cc2ccccc2N1C(=O)CSc1nncs1 (configuration not stated) do in these assays?
Arrestin-AP2 inh: 25; NTR1 ag: 0; TAG inh: 12; Beta2AR agonist: -1; GRK2 aptamer HTS: 75*; GRK2 CP1: -2; Aptamer quench SP: 99

What do the screens show for `CC(=O)N1CCc2cc(S(=O)(=O)CCC(=O)NCc3ccc(F)cc3)ccc21`?
Arrestin-AP2 inh: 37; NTR1 ag: -1; Lipid droplet: -8; Beta2AR agonist: -11; GRK2 aptamer HTS: 2

How did O=C(NC1CCC(O)CC1)c1ccc(-c2ccc([N+](=O)[O-])cc2)o1 (configuration not stated) do in these assays?
Arrestin-AP2 inh: 20; NTR1 ag: -1; TAG inh: 18; Lipid droplet: -9; Beta2AR agonist: 1; GRK2 aptamer HTS: 3

How did CCOC(=O)C1(CCCc2ccccc2)CCN(CCCn2cccn2)CC1 do in these assays?
Arrestin-AP2 inh: 13; NTR1 ag: -1; TAG inh: -12; Lipid droplet: -2; Beta2AR agonist: 2; GRK2 aptamer HTS: 93*; GRK2 CP1: -3; Aptamer quench SP: 106

How did O=C(Nc1ccc(S(=O)(=O)Nc2nccs2)cc1)c1cc(-c2ccccc2Cl)nc2ccccc12 do in these assays?
Arrestin-AP2 inh: -1; NTR1 ag: 2; TAG inh: 10; Beta2AR agonist: -1; GRK2 aptamer HTS: 1; GRK2 CP1: 2; Aptamer quench SP: 108

What do the screens show for `COc1cccc(-n2nc(C(N)=O)c(O)cc2=O)c1`?
Arrestin-AP2 inh: 10; NTR1 ag: 1; TAG inh: -8; Lipid droplet: 5; Beta2AR agonist: -5; GRK2 aptamer HTS: 3

How did Cc1ccc(-n2ncc3c(NCc4cccnc4)ncnc32)cc1C do in these assays?
Arrestin-AP2 inh: 3; NTR1 ag: 0; Lipid droplet: 13; Beta2AR agonist: 3; GRK2 aptamer HTS: 47*; GRK2 CP1: -2; Aptamer quench SP: 104

Assay outcomes: PubChem, several laboratories
